How the values were obtained:
[1] = tested on: CWR22R; assay: Antiproliferative activity against human 22Rv1 cells assessed as cell growth inhibition; type: functional, cell-based
[2] = tested on: MCF7; assay: Antiproliferative activity against human MCF7 cells assessed as cell growth inhibition; type: functional, cell-based
[3] = tested on: PC-3; assay: Antiproliferative activity against human PC3 cells assessed as cell growth inhibition; type: functional, cell-based
[4] = tested on: CWR22R; assay: Potency index, ratio of JG-98 IC50 to compound IC50 for human 22Rv1 cells; type: functional
[5] = Inhibition of HSP70 in human 22Rv1 cells assessed as induction of heat shock response by measuring HSP72 level measured after 24 hrs by Western blot analysis; type: cell-based; details: cwr22r
Outline: (§1)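 22Rv1 cells were treated for 24 h at the indicated concentrations, then lysed and analysed by western blot for the named protein. Blots are representative of at least two independent experiments. Quantifications are averages of at least two independent experiments, with error bars as S.E.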

[6] = tested on: PC-3; assay: Potency index, ratio of JG-98 IC50 to compound IC50 for human PC3 cells; type: functional
[7] = tested on: CWR22R; assay: Inhibition of HSP70 in human 22Rv1 cells assessed as reduction in HuR protein level at 0.3 to 5 uM measured after 24 hrs by Western blot analysis; type: cell-based; outline: as §1
[8] = tested on: CWR22R; assay: Inhibition of HSP70 in human 22Rv1 cells assessed as reduction in CDK4 protein level at 0.3 to 5 uM measured after 24 hrs by Western blot analysis; type: cell-based; outline: as §1
[9] = tested on: CWR22R; assay: Inhibition of HSP70 in human 22Rv1 cells assessed as reduction in c-Raf1 protein level at 0.3 to 5 uM measured after 24 hrs by Western blot analysis; type: cell-based; outline: as §1
[10] = tested on: CWR22R; assay: Inhibition of HSP70 in human 22Rv1 cells assessed as reduction in Akt-1 protein level at 0.3 to 5 uM measured after 24 hrs by Western blot analysis; type: cell-based; outline: as §1
[11] = tested on: MCF7; assay: Potency index, ratio of JG-98 IC50 to compound IC50 for human MCF7 cells; type: functional
[12] = Inhibition of HSP70 in human 22Rv1 cells assessed as induction of heat shock response by measuring HSP90 level at 0.3 to 5 uM measured after 24 hrs by Western blot analysis; type: cell-based; details: cwr22r; outline: as §1

c1ccc(Nc2nc(-c3nc4ccccc4s3)cs2)nc1
IC50 [1]: 3200 nM
IC50 [2]: 3600 nM
IC50 [3]: 6700 nM

CCn1c(=O)/c(=C2\Sc3ccc(C)cc3N2C)s/c1=C\c1ccncc1Nc1ccccc1F
Ratio IC50 [4]: 7 - 10
inhibition (INH) [5]: Not Active
IC50 [1]: 150 nM
IC50 [2]: 100 nM
Ratio IC50 [6]: 7 - 10
inhibition [7]: 50%
inhibition [8]: 50%
inhibition [9]: 50%
inhibition [10]: 50%
Ratio IC50 [11]: 7 - 10
IC50 [3]: 70 nM
inhibition (INH) [12]: Not Active

CCn1c(=O)/c(=C2\Sc3ccccc3N2C)s/c1=C\c1ccncc1Nc1cc(F)ccc1F
IC50 [1]: 1100 nM
IC50 [2]: 1500 nM
IC50 [3]: 1200 nM

CCn1c(=O)/c(=C2\Sc3cc(F)ccc3N2C)s/c1=C\c1ccncc1Nc1ccccc1Cl
IC50 [1]: 490 nM
IC50 [2]: 1300 nM
IC50 [3]: 1200 nM

CCn1c(=O)/c(=C2\Sc3ccc(OC)cc3N2C)s/c1=C\c1ccncc1Nc1ccccc1Cl
IC50 [1]: 500 nM
IC50 [2]: 710 nM
IC50 [3]: 760 nM

CCn1c(=O)/c(=C2\Sc3ccc(C)cc3N2C)s/c1=C\c1ccncc1Nc1ccccc1Cl
IC50 [1]: 350 nM
IC50 [2]: 650 nM
IC50 [3]: 500 nM

CCn1c(=O)/c(=C2\Sc3ccccc3N2C)s/c1=C\c1ccncc1Nc1ccccc1C
IC50 [1]: 470 nM
IC50 [2]: 990 nM
IC50 [3]: 1200 nM

CCc1ccc2c(c1)S/C(=c1/s/c(=C\c3ccncc3Nc3ccccc3F)n(CC)c1=O)N2C
IC50 [1]: 1200 nM
IC50 [2]: 1200 nM
IC50 [3]: 2200 nM

CCn1c(=O)/c(=C2\Sc3ccc(OC)cc3N2C)s/c1=C\c1ccncc1Nc1ccccc1F
IC50 [1]: 190 nM
IC50 [2]: 130 nM
IC50 [3]: 100 nM

CCn1c(=O)/c(=C2\Sc3ccccc3N2C)s/c1=C\c1ccncc1Nc1ccccc1F
IC50 [1]: 300 nM
IC50 [2]: 330 nM
IC50 [3]: 360 nM

CCn1c(=O)/c(=C2\Sc3ccc(C)cc3N2C)s/c1=C\c1ccncc1Nc1ccccc1C
IC50 [1]: 480 nM
IC50 [2]: 400 nM
IC50 [3]: 330 nM

CCn1c(=O)/c(=C2\Sc3ccccc3N2C)s/c1=C\c1ccncc1Nc1cc(C)ccc1C
IC50 [1]: 1800 nM
IC50 [2]: 1700 nM
IC50 [3]: 2000 nM

CCn1c(=O)/c(=C2\Sc3ccccc3N2C)s/c1=C\c1ccncc1Nc1ccccc1Cl
IC50 [1]: 460 nM
IC50 [2]: 750 nM
IC50 [3]: 780 nM

c1ccc(Nc2nc(-c3nc4ccccc4s3)cs2)cc1
IC50 [1]: 6900 nM
IC50 [2]: 7600 nM
IC50 [3]: 5500 nM

c1ccc(Nc2cccc(-c3nc4ccccc4s3)c2)nc1
IC50 [1]: 13000 nM
IC50 [2]: 13000 nM
IC50 [3]: 4800 nM

CCn1c(=O)/c(=C2\Sc3ccc(OC)cc3N2C)s/c1=C\c1ccncc1Nc1ccccc1C
IC50 [1]: 410 nM
IC50 [2]: 420 nM
IC50 [3]: 370 nM

CCn1c(=O)/c(=C2\Sc3cc(F)ccc3N2C)s/c1=C\c1ccncc1Nc1ccccc1C
IC50 [1]: 2300 nM
IC50 [2]: 1300 nM
IC50 [3]: 2300 nM

COc1ccc(Cl)c(Nc2cccc(-c3nc4ccccc4s3)c2)c1
IC50 [1]: 2100 nM
IC50 [2]: 710 nM
IC50 [3]: 2200 nM

CCn1c(=O)/c(=C2\Sc3cc(F)ccc3N2C)s/c1=C\c1ccncc1Nc1ccccc1F
IC50 [1]: 150 nM
IC50 [2]: 230 nM
IC50 [3]: 260 nM
